# Assay results of several laboratories.
# Compare with care: the assays were run in different laboratories.
# Target: Ephrin type-A receptor 4 (EPHA4, Homo sapiens, UniProt P54764)
SMILES,assay,setting,quantity,value
CS(=O)(=O)N1CCCC(NC(=O)[C@H](CCC2CCCCC2)NC(=O)c2ccc(CNc3ncnc4c3nnn4-c3ccccc3)cc2)C1 (stereo partly shown),"cell-free assay, competition with immobilised ligand",0.1 µM,remaining binding,76%
COc1cc2ncnc(Nc3ccc(Oc4ccccc4)c(C)c3C)c2cc1OC,"enzyme activity, inhibitor",1 µM,inhibition,10%
Cc1sc(C(=O)NC2COC2)cc1-n1cc(NC(=O)Nc2c(F)cccc2Cl)cn1,"enzyme activity, inhibitor",10 µM,remaining activity,116%
COc1cc(Nc2cnc(C#N)c(O[C@H](C)CN(C)C)n2)ncc1-c1cnn(C)c1,"enzyme activity, inhibitor, radiometric",1 µM,remaining activity,73%
Cc1cc(NC(=O)c2cccc3cc(-c4cccc5[nH]nc(N)c45)ccc23)ccc1F,"enzyme activity, inhibitor",0.1 µM,activity vs control,73%
Cn1c(=O)n(-c2ccc(C(C)(C)C#N)cc2)c2c3cc(-c4cnc5ccccc5c4)ccc3ncc21,"enzyme activity, inhibitor",10 µM,remaining activity,105%
Cc1ccc(NC(=O)c2ccc(C)c(C(F)(F)F)c2)cc1C#Cc1nn(C2CCC(O)CC2)c2ncnc(N)c12 (stereo not shown),cell-free assay,10 µM,remaining signal,-2%
CCC(=O)N[C@@H]1CC[C@H](C(=O)N(C)c2ccc(-c3nc4ccccc4o3)cc2)C1,"cell-free assay, competition with immobilised ligand",1 µM,remaining binding,100%
Nc1ncnc2occ(-c3ccc(NC(=O)Nc4cc(C(F)(F)F)ccc4F)cc3)c12,cell-free assay,20 µM,remaining signal,0%
COc1ccc2cc(OCC3(C(=O)O)CN(C(=O)c4ccc(F)cc4)C3)ccc2c1,"cell-free assay, competition with immobilised ligand",1 µM,remaining binding,100%
CNC(=O)c1cc2c(Oc3ccc(NC(=O)C4(C(=O)Nc5ccc(F)cc5)CC4)cc3)ccnc2cc1OC,"enzyme activity, inhibitor, radiometric",1 µM,inhibition,83%
CC(C)(O)[C@H]1CC[C@H](Nc2ccc3ncc(-c4cccc(C(F)(F)F)c4)n3n2)CC1,"enzyme activity, inhibitor",1 µM,remaining activity,98.8%
CCCOc1ccc(OC)c(F)c1C(=O)c1ccc(C(=O)N[C@@H]2CNC[C@H]2NC(=O)c2ccc3[nH]ncc3c2)cc1,"enzyme activity, inhibitor",10 µM,remaining activity,82%
C[C@@H](c1cccc(C#N)c1)n1cc(Cl)cc(C(N)=O)c1=N,"cell-free assay, competition with immobilised ligand",1 µM,remaining binding,90%
CNC(=O)c1cc(Oc2ccc(NC(=O)Nc3ccc(Cl)c(C(F)(F)F)c3)cc2)ccn1,"enzyme activity, inhibitor",0.3 µM,inhibition,7%
O=C1NC(=O)c2cc(Nc3ccc(F)cc3)c(Nc3ccc(F)cc3)cc21,cell-free assay,0.5 µM,remaining signal,94%
Cc1cnc(NC2CCOCC2)nc1-n1cnc(C(=O)NC(CN)c2cc(F)cc(Cl)c2)c1 (stereo not shown),"enzyme activity, inhibitor, radiometric",1 µM,remaining activity,104%
Nc1c(C(=O)NCc2ccc(C(=O)NCCCC3CCCCC3)cc2)cnn1-c1ccccc1,"cell-free assay, competition with immobilised ligand",0.1 µM,remaining binding,100%
O=C(Nc1cnn(-c2csc(C(=O)NC3COC3)c2)c1)Nc1c(F)cccc1Cl,"enzyme activity, inhibitor",5 µM,remaining activity,89.1%
Cc1noc([C@H]2C[C@@H](c3ccc(C(F)(F)F)cc3)CN(C(=O)N3CCS(=O)(=O)C3)C2)n1,"cell-free assay, competition with immobilised ligand",1 µM,remaining binding,100%
Cc1ccc(Nc2nccc(N(C)c3ccc4c(C)n(C)nc4c3)n2)cc1S(N)(=O)=O,"enzyme activity, inhibitor",0.3 µM,inhibition,3%
N#CC1(c2ccccn2)CCN(Cc2cc(C(=O)N3CCCC3)c(=O)n3ccccc23)CC1,"cell-free assay, competition with immobilised ligand",1 µM,remaining binding,89%
CCN(CC)CCNC(=O)c1c(C)[nH]c(/C=C2\C(=O)Nc3ccc(F)cc32)c1C,"enzyme activity, inhibitor",0.3 µM,inhibition,1%
CC(C)(C)c1nc2c(s1)c1nc(N)ncc1c1ccc(NS(=O)(=O)c3c(F)cccc3F)c(F)c12,"enzyme activity, inhibitor, radiometric",1 µM,remaining activity,99%
CCS(=O)(=O)c1cc2cc(C[C@](O)(CC(C)(C)c3ccc(F)cc3C(N)=O)C(F)(F)F)[nH]c2cn1,"cell-free assay, competition with immobilised ligand",1 µM,remaining binding,100%
